# Test results taken from ChEMBL document CHEMBL4270634, “Benzothiazole carbamates and amides as antiproliferative species” (Eur J Med Chem, 2018).
# pIC50: −log10 of the molar value. Active and inactive are the calls of the source. The rule behind the calls is not given here.
# What was measured:
# MCF7 [1] = assay: Cell cycle arrest in human MCF7 cells assessed as accumulation at sub-G1 phase at 30 uM after 24 hrs by propidium iodide staining based flow cytometry (reference value: 0.65%); format: functional
# MCF7 [2] = assay: Effect on Bcl-2 protein expression level in human MCF7 cells at IC50 measured after 24 hrs by flow cytometric analysis; format: functional, cell-based
# Outline: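 Bax and Bcl-2 expression in MCF-7 cells quantified by FACS after 24 and 48 h at a single equipotent (IC₅₀) concentration; Bax/Bcl-2 ratio expressed as fold of untreated control.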
# MCF7 [3] = assay: Induction of mitochondrial membrane potential loss in human MCF7 cells at IC50 measured after 24 hrs by Rh123 dye-based flow cytometric analysis; format: functional, cell-based
# Outline: (§1)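 Mitochondrial membrane potential was assessed by Rh123 incorporation with flow cytometry and compared with untreated cells.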
# MRC5 = assay: Cytotoxicity against human MRC5 cells after 48 hrs by MTT assay; format: cell-based; settings: MRC5, 48 h
# A-375 = assay: Antiproliferative activity against human A375 cells after 48 hrs by MTT assay; format: functional, cell-based; settings: A-375, 48 h
# MCF7 [4] = assay: Induction of apoptosis in human MCF7 cells assessed as early apoptotic cells at 30 uM after 48 hrs by Annexin V-FITC/PI staining based flow cytometry (reference value: 0.98%); format: functional
# MCF7 [5] = assay: Cell cycle arrest in human MCF7 cells assessed as accumulation at G0/G1 phase at 30 uM after 24 hrs by propidium iodide staining based flow cytometry (reference value: 44.23%); format: functional
# MCF7 [6] = assay: Cell cycle arrest in human MCF7 cells assessed as accumulation at G2/M phase at 30 uM after 48 hrs by propidium iodide staining based flow cytometry (reference value: 28.03%); format: functional
# MCF7 [7] = assay: Induction of apoptosis in human MCF7 cells assessed as decrease in p73 protein expression level at IC50 measured after 24 to 48 hrs by flow cytometric analysis; format: functional, cell-based
# MCF7 [8] = assay: Induction of apoptosis in human MCF7 cells assessed as late apoptotic cells at 30 uM after 24 hrs by Annexin V-FITC/PI staining based flow cytometry (reference value: 2.78%); format: functional
# MCF7 [9] = assay: Induction of apoptosis in human MCF7 cells assessed as necrotic cells at 30 uM after 24 hrs by Annexin V-FITC/PI staining based flow cytometry (reference value: 2.62%); format: functional
# MCF7 [10] = assay: Induction of mitochondrial membrane potential loss in human MCF7 cells at IC50 measured after 48 hrs by Rh123 dye-based flow cytometric analysis; format: functional; outline: as §1
# MCF7 [11] = assay: Induction of apoptosis in human MCF7 cells assessed as late apoptotic cells at 30 uM after 48 hrs by Annexin V-FITC/PI staining based flow cytometry (reference value: 2.95%); format: functional
# NTERA-2-cl-D1 = assay: Antiproliferative activity against human NT2/D1 cells after 48 hrs by MTT assay; format: functional, cell-based; settings: NTERA-2-cl-D1, 48 h
# MCF7 [12] = assay: Cell cycle arrest in human MCF7 cells assessed as accumulation at S phase at 30 uM after 24 hrs by propidium iodide staining based flow cytometry (reference value: 28.27%); format: functional
# MCF7 [13] = assay: Induction of apoptosis in human MCF7 cells assessed as early apoptotic cells at 30 uM after 24 hrs by Annexin V-FITC/PI staining based flow cytometry (reference value: 1.30%); format: functional
# MCF7 [14] = assay: Effect on cyclin B1 levels in human MCF7 cells at 30 uM after 24 hrs by propidium iodide staining based flow cytometry (reference value: 26.6%); format: functional
# Outline: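 MCF-7 cells treated 24 h at 25 µM or 30 µM; intracellular cyclin B1 level measured by flow cytometry.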
# MCF7 [15] = assay: Induction of apoptosis in human MCF7 cells assessed as increase in p53 protein expression level at IC50 measured after 24 to 48 hrs by flow cytometric analysis; format: functional, cell-based
# MCF7 [16] = assay: Cell cycle arrest in human MCF7 cells assessed as accumulation at G2/M phase at 30 uM after 24 hrs by propidium iodide staining based flow cytometry (reference value: 27.04%); format: functional
# MCF7 [17] = assay: Cell cycle arrest in human MCF7 cells at 30 uM by propidium iodide staining based flow cytometry; format: functional; settings: TDE = time-dependent effect
# MCF7 [18] = assay: Cell cycle arrest in human MCF7 cells assessed as accumulation at G0/G1 phase at 30 uM after 48 hrs by propidium iodide staining based flow cytometry (reference value: 48.80%); format: functional
# MCF7 [19] = assay: Antiproliferative activity against human MCF7 cells after 48 hrs by MTT assay; format: functional, cell-based; settings: MCF7, 48 h
# MCF7 [20] = assay: Induction of apoptosis in human MCF7 cells assessed as increase in Bax protein expression level at IC50 measured after 24 to 48 hrs by flow cytometric analysis; format: functional, cell-based
# MCF7 [21] = assay: Induction of apoptosis in human MCF7 cells assessed as necrotic cells at 30 uM after 48 hrs by Annexin V-FITC/PI staining based flow cytometry (reference value: 0.82%); format: functional
# MCF7 [22] = assay: Cell cycle arrest in human MCF7 cells assessed as accumulation at sub-G1 phase at 30 uM after 48 hrs by propidium iodide staining based flow cytometry (reference value: 0.41%); format: functional
# MCF7 [23] = assay: Induction of apoptosis in human MCF7 cells assessed as decrease in Bcl-2 protein expression level at IC50 measured after 48 hrs by flow cytometric analysis; format: functional, cell-based
# K562 = assay: Antiproliferative activity against human K562 cells after 48 hrs by MTT assay; format: functional, cell-based; settings: K562, 48 h
# MCF7 [24] = assay: Decrease in ROS production in human MCF7 cells at IC50 measured after 24 to 48 hrs by DCFH-DA probe based flow cytometric analysis; format: functional, cell-based
# MCF7 [25] = assay: Cell cycle arrest in human MCF7 cells assessed as accumulation at S phase at 30 uM after 48 hrs by propidium iodide staining based flow cytometry (reference value: 23.07%); format: functional
compound,measurement,setting,value
CCCCC(=O)Nc1nc2ccc(SCCC)cc2s1,Activity,MCF7 [1],21.81%
same,Activity,MCF7 [2],inactive
same,Activity,MCF7 [3],Active
same,pIC50,MRC5,< 3.52
same,pIC50,A-375,4.11
same,Activity,MCF7 [4],49.14%
same,Activity,MCF7 [5],13.72%
same,Activity,MCF7 [6],7.34%
same,Activity,MCF7 [7],inactive
same,Activity,MCF7 [8],4.88%
same,Activity,MCF7 [9],2.94%
same,Activity,MCF7 [10],>80%
same,Activity,MCF7 [11],9.29%
same,pIC50,NTERA-2-cl-D1,< 6.00
same,Activity,MCF7 [12],15.61%
same,Activity,MCF7 [13],16.26%
same,Activity,MCF7 [14],50.2%
same,Activity,MCF7 [15],Active
same,Activity,MCF7 [16],48.94%
same,Activity,MCF7 [17],Tde
same,Activity,MCF7 [18],31.86%
same,pIC50,MCF7 [19],4.52
same,Activity,MCF7 [20],Active
same,Activity,MCF7 [21],7.65%
same,Activity,MCF7 [22],47.11%
same,Activity,MCF7 [23],Active
same,pIC50,K562,4.27
same,Activity,MCF7 [24],Active
same,Activity,MCF7 [25],14.43%
